Laboratory results: ChEMBL document CHEMBL1134405 (J Med Chem, 2001)
The source made the active and inactive calls. No cut-off for these calls is given here. Peptide text beside a SMILES is read from it.

Tests used:
[1] = biological target: Glucagon receptor (Rattus norvegicus, UniProt P30082); assay: IC50 value was expressed as inhibition of [125]glucagon specific binding.
Method in brief: (§1)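 Incubation 10 min at 30 °C, then ice cooling and filtration on 0.45 μm cellulose acetate, gamma counting. Nonspecific binding taken with 1024 nM unlabeled peptide and subtracted. Read as % inhibition of specific binding. Triplicates, repeated twice.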

[2] = biological target: T1, Adenylate cyclase (Rattus norvegicus) (UniProt D4A3N4+P26770+Q04400+P26769+Q03343+P40146+Q8CFM9+P21932); assay: Adenylate cyclase stimulation; Inactive up to 100 uM.; assay type: protein assay
[3] = biological target: T1, Adenylate cyclase (Rattus norvegicus); assay: Maximum stimulation of adenylate cyclase.; assay type: protein assay
[4] = biological target: Glucagon receptor (Rattus norvegicus) (UniProt P30082); assay: Relative binding by measuring competition for glucagon receptor between [125]glucagon and the compound.; method in brief: as §1
Sequence of Glucagon receptor (Rattus norvegicus) (P30082 whole entry): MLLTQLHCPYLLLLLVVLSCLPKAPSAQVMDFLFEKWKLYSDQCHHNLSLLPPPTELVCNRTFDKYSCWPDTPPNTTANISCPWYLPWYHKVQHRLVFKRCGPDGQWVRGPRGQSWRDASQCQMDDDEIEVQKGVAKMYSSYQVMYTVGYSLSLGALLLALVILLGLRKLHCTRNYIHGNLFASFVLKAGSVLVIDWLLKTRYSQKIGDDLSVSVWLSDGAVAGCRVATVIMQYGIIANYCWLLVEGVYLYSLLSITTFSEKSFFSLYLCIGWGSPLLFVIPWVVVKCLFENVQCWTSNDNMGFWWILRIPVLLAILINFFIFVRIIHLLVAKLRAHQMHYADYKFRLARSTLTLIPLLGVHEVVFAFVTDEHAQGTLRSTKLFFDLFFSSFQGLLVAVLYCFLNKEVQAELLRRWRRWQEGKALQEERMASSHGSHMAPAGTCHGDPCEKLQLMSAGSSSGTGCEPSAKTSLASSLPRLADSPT

[5] = A dose-response plot was obtained by determining the response when the concentration of glucagon was varied while the concentration was kept same.

Sequence of Glucagon receptor (P30082 whole entry): as above

| IC50 [1] [nM] | IA [2] | Max stimulation [3] [%] | Relative binding [4] [%] | Compound | pA2 [5] |
| --- | --- | --- | --- | --- | --- |
| 2300 | – | – | – | CSCC[C@H](NC(=O)[C@H](CC(C)C)NC(=O)[C@H](Cc1c[nH]c2ccccc12)NC(=O)[C@H](CCC(N)=O)NC(=O)[C@@H](NC(=O)[C@H](Cc1ccccc1)NC(=O)[C@H](CC(=O)O)NC(=O)[C@H](CCC(N)=O)NC(=O)[C@H](C)NC(=O)[C@H](CCCNC(=N)N)NC(=O)[C@H](CCCNC(=N)N)NC(C)=O)C(C)C)C(=O)N[C@@H](CC(N)=O)C(=O)N[C@H](C(N)=O)[C@@H](C)O | – |
| – | Inactive up to 100 uM | 0 | 0 | CC(=O)N[C@@H]1CSSC[C@H](C(N)=O)NC(=O)[C@@H](Cc2ccc(O)cc2)NC(=O)[C@H](CCCCN)NC(=O)[C@@H](CO)NC(=O)[C@H](Cc2ccc(O)cc2)NC1=O | – |
| – | Inactive up to 100 uM | 0 | 0.065 | CSCC[C@H](NC(=O)[C@H](CC(C)C)NC(=O)[C@H](Cc1c[nH]c2ccccc12)NC(=O)[C@H](CCC(N)=O)NC(=O)[C@@H](NC(=O)[C@H](Cc1ccccc1)NC(=O)[C@H](CC(=O)O)NC(=O)[C@H](CCC(N)=O)NC(=O)[C@H](C)NC(=O)[C@H](CCCN=C(N)N)NC(=O)[C@H](CCCN=C(N)N)NC(C)=O)C(C)C)C(=O)N[C@@H](CC(N)=O)C(=O)N[C@H](C(N)=O)[C@@H](C)O | – |
| – | Inactive up to 100 uM | 0 | 0 | CC(=O)N[C@@H](CS)C(=O)N[C@@H](Cc1ccc(O)cc1)C(=O)N[C@@H](CO)C(=O)N[C@@H](CCCCN)C(=O)N[C@@H](Cc1ccc(O)cc1)C(=O)N[C@@H](CS)C(N)=O (Ac-CYSKYC-NH2) | – |
| – | Inactive up to 100 uM | 0 | 30 | CC(=O)N[C@@H](Cc1ccccc1)C(=O)N[C@@H](CS)C(=O)N[C@@H](CO)C(=O)N[C@@H](CC(=O)O)C(=O)N[C@@H](Cc1ccc(O)cc1)C(=O)N[C@@H](CS)C(=O)N[C@@H](CCCCN)C(=O)N[C@@H](Cc1ccc(O)cc1)C(=O)N[C@@H](CC(C)C)C(N)=O (Ac-FCSDYCKYL-NH2) | – |
| – | Inactive up to 100 uM | 0 | 24 | CC(=O)N[C@@H](Cc1ccccc1)C(=O)N[C@@H](CS)C(=O)N[C@@H](CO)C(=O)N[C@@H](CC(=O)O)C(=O)N[C@@H](Cc1ccc(O)cc1)C(=O)N[C@@H](CO)C(=O)N[C@@H](CS)C(=O)N[C@@H](Cc1ccc(O)cc1)C(=O)N[C@@H](CC(C)C)C(N)=O (Ac-FCSDYSCYL-NH2) | – |
| – | Inactive up to 100 uM | 0 | 56 | CC(=O)N[C@@H](Cc1ccccc1)C(=O)N[C@@H](CS)C(=O)N[C@@H](CO)C(=O)N[C@@H](CC(=O)O)C(=O)N[C@@H](Cc1ccc(O)cc1)C(=O)N[C@@H](CO)C(=O)N[C@@H](CS)C(=O)N[C@@H](Cc1ccc(O)cc1)C(=O)N[C@@H](CC(C)C)C(=O)N[C@@H](CC(=O)O)C(N)=O (Ac-FCSDYSCYLD-NH2) | – |
| – | Inactive up to 100 uM | 0 | 32 | CC(=O)N[C@@H](Cc1ccccc1)C(=O)N[C@H](C(=O)N[C@@H](CO)C(=O)N[C@@H](CS)C(=O)N[C@@H](Cc1ccc(O)cc1)C(=O)N[C@@H](CO)C(=O)N[C@@H](CCCCN)C(=O)N[C@@H](Cc1ccc(O)cc1)C(=O)N[C@@H](CS)C(=O)N[C@@H](CC(=O)O)C(N)=O)[C@@H](C)O (Ac-FTSCYSKYCD-NH2) | – |
| – | – | – | – | CSCC[C@H](NC(=O)[C@H](CC(C)C)NC(=O)[C@H](Cc1c[nH]c2ccccc12)NC(=O)[C@H](CCC(N)=O)NC(=O)[C@@H](NC(=O)[C@H](Cc1ccccc1)NC(=O)[C@H](CC(=O)O)NC(=O)[C@H](CCC(N)=O)NC(=O)[C@H](C)NC(=O)[C@H](CCCN=C(N)N)NC(=O)[C@H](CCCN=C(N)N)NC(=O)[C@H](CO)NC(=O)[C@H](CC(=O)O)NC(=O)[C@H](CC(C)C)NC(=O)[C@H](Cc1ccc(O)cc1)NC(=O)[C@H](CCCCN)NC(=O)[C@H](CO)NC(=O)[C@H](Cc1ccc(O)cc1)NC(=O)CCCCCc1ccccc1)C(C)C)C(=O)N[C@@H](CC(N)=O)C(=O)N[C@H](C(N)=O)[C@@H](C)O (HELM PEPTIDE1{[O=C(CCCCCc1ccccc1)[*:2]].Y.S.K.Y.L.D.S.R.R.A.Q.D.F.V.Q.W.L.M.N.T.[am]}$$$$V2.0) | 7.37 |
| 131 | – | – | – | CSCC[C@H](NC(=O)[C@H](CC(C)C)NC(=O)[C@H](Cc1c[nH]c2ccccc12)NC(=O)[C@H](CCC(N)=O)NC(=O)[C@@H](NC(=O)[C@H](Cc1ccccc1)NC(=O)[C@H](CC(=O)O)NC(=O)[C@H](CCC(N)=O)NC(=O)[C@H](C)NC(=O)[C@H](CCCNC(=N)N)NC(=O)[C@H](CCCNC(=N)N)NC(=O)[C@H](CO)NC(=O)[C@H](CC(=O)O)NC(=O)[C@H](CC(C)C)NC(=O)[C@H](Cc1ccc(O)cc1)NC(=O)[C@H](CCCCN)NC(=O)[C@H](CO)NC(=O)[C@H](Cc1ccc(O)cc1)NC(=O)CCCCCc1ccccc1)C(C)C)C(=O)N[C@@H](CC(N)=O)C(=O)N[C@H](C(N)=O)[C@@H](C)O (HELM PEPTIDE1{[O=C(CCCCCc1ccccc1)[*:2]].Y.S.K.Y.L.D.S.R.R.A.Q.D.F.V.Q.W.L.M.N.T.[am]}$$$$V2.0) | – |
| – | – | – | – | CSCC[C@H](NC(=O)[C@H](CC(C)C)NC(=O)[C@H](Cc1c[nH]c2ccccc12)NC(=O)[C@H](CCC(N)=O)NC(=O)[C@@H](NC(=O)[C@H](Cc1ccccc1)NC(=O)[C@H](CC(=O)O)NC(=O)[C@H](CCC(N)=O)NC(=O)[C@H](C)NC(=O)[C@H](CCCN=C(N)N)NC(=O)[C@H](CCCN=C(N)N)NC(=O)[C@H](CO)NC(=O)[C@H](CC(=O)O)NC(=O)[C@H](CC(C)C)NC(=O)[C@H](Cc1ccc(O)cc1)NC(=O)[C@H](CCCCN)NC(=O)[C@H](CO)NC(=O)[C@H](Cc1ccc(O)cc1)NC(=O)CCCc1ccccc1)C(C)C)C(=O)N[C@@H](CC(N)=O)C(=O)N[C@H](C(N)=O)[C@@H](C)O (HELM PEPTIDE1{[O=C(CCCc1ccccc1)[*:2]].Y.S.K.Y.L.D.S.R.R.A.Q.D.F.V.Q.W.L.M.N.T.[am]}$$$$V2.0) | 7.38 |
| 21.2 | – | – | – | CSCC[C@H](NC(=O)[C@H](CC(C)C)NC(=O)[C@H](Cc1c[nH]c2ccccc12)NC(=O)[C@H](CCC(N)=O)NC(=O)[C@@H](NC(=O)[C@H](Cc1ccccc1)NC(=O)[C@H](CC(=O)O)NC(=O)[C@H](CCC(N)=O)NC(=O)[C@H](C)NC(=O)[C@H](CCCNC(=N)N)NC(=O)[C@H](CCCNC(=N)N)NC(=O)[C@H](CO)NC(=O)[C@H](CC(=O)O)NC(=O)[C@H](CC(C)C)NC(=O)[C@H](Cc1ccc(O)cc1)NC(=O)[C@H](CCCCN)NC(=O)[C@H](CO)NC(=O)[C@H](Cc1ccc(O)cc1)NC(=O)CCCc1ccccc1)C(C)C)C(=O)N[C@@H](CC(N)=O)C(=O)N[C@H](C(N)=O)[C@@H](C)O (HELM PEPTIDE1{[O=C(CCCc1ccccc1)[*:2]].Y.S.K.Y.L.D.S.R.R.A.Q.D.F.V.Q.W.L.M.N.T.[am]}$$$$V2.0) | – |
| – | Inactive up to 100 uM | 0 | 62 | CC(=O)N[C@@H](Cc1ccccc1)C(=O)N[C@H]1CSSC[C@@H](C(=O)N[C@@H](CCCCN)C(=O)N[C@@H](Cc2ccc(O)cc2)C(=O)N[C@@H](CC(C)C)C(N)=O)NC(=O)[C@H](Cc2ccc(O)cc2)NC(=O)[C@H](CC(=O)O)NC(=O)[C@H](CO)NC1=O (HELM PEPTIDE1{[ac].F.C.S.D.Y.C.K.Y.L.[am]}$PEPTIDE1,PEPTIDE1,3:R3-7:R3$$$V2.0) | – |
| – | Inactive up to 100 uM | 0 | 30 | CC(=O)N[C@@H](Cc1ccccc1)C(=O)N[C@H]1CSSC[C@@H](C(=O)N[C@@H](Cc2ccc(O)cc2)C(=O)N[C@@H](CC(C)C)C(=O)N[C@@H](CC(=O)O)C(N)=O)NC(=O)[C@H](CO)NC(=O)[C@H](Cc2ccc(O)cc2)NC(=O)[C@H](CC(=O)O)NC(=O)[C@H](CO)NC1=O (HELM PEPTIDE1{[ac].F.C.S.D.Y.S.C.Y.L.D.[am]}$PEPTIDE1,PEPTIDE1,3:R3-8:R3$$$V2.0) | – |
| – | Inactive up to 100 uM | 0 | 24 | CC(=O)N[C@@H](Cc1ccccc1)C(=O)N[C@H]1CSSC[C@@H](C(=O)N[C@@H](Cc2ccc(O)cc2)C(=O)N[C@@H](CC(C)C)C(N)=O)NC(=O)[C@H](CO)NC(=O)[C@H](Cc2ccc(O)cc2)NC(=O)[C@H](CC(=O)O)NC(=O)[C@H](CO)NC1=O (HELM PEPTIDE1{[ac].F.C.S.D.Y.S.C.Y.L.[am]}$PEPTIDE1,PEPTIDE1,3:R3-8:R3$$$V2.0) | – |
| – | Inactive up to 100 uM | 0 | 43 | CC(=O)N[C@@H](Cc1ccccc1)C(=O)N[C@H](C(=O)N[C@@H](CO)C(=O)N[C@H]1CSSC[C@@H](C(=O)N[C@@H](CC(=O)O)C(N)=O)NC(=O)[C@H](Cc2ccc(O)cc2)NC(=O)[C@H](CCCCN)NC(=O)[C@H](CO)NC(=O)[C@H](Cc2ccc(O)cc2)NC1=O)[C@@H](C)O (HELM PEPTIDE1{[ac].F.T.S.C.Y.S.K.Y.C.D.[am]}$PEPTIDE1,PEPTIDE1,5:R3-10:R3$$$V2.0) | – |
| 800 | – | – | – | CSCC[C@H](NC(=O)[C@H](CC(C)C)NC(=O)[C@H](Cc1c[nH]c2ccccc12)NC(=O)[C@H](CCC(N)=O)NC(=O)[C@@H](NC(=O)[C@H](Cc1ccccc1)NC(=O)[C@H](CC(=O)O)NC(=O)[C@H](CCC(N)=O)NC(=O)[C@H](C)NC(=O)[C@H](CCCNC(=N)N)NC(=O)[C@H](CCCNC(=N)N)NC(=O)[C@H](CO)NC(=O)[C@H](CC(=O)O)NC(=O)[C@H](CC(C)C)NC(=O)[C@H](Cc1ccc2ccccc2c1)NC(=O)[C@H](CCCCN)NC(=O)[C@H](CO)NC(=O)[C@H](Cc1ccc2ccccc2c1)NC(C)=O)C(C)C)C(=O)N[C@@H](CC(N)=O)C(=O)N[C@H](C(N)=O)[C@@H](C)O (HELM PEPTIDE1{[ac].[O=C([C@H](Cc1ccc2ccccc2c1)N[*:1])[*:2]].S.K.[O=C([C@H](Cc1ccc2ccccc2c1)N[*:1])[*:2]].L.D.S.R.R.A.Q.D.F.V.Q.W.L.M.N.T.[am]}$$$$V2.0) | – |
| – | – | – | – | Ac-YSKYLDSRRAQDFVQWLMNT-NH2 [listing 1 of 2 here] | 7.44 |
| 60 | – | – | – | Ac-YSKYLDSRRAQDFVQWLMNT-NH2 [listing 2 of 2 here] | – |
